How the values were obtained:
[1] = tested on: Bovine viral diarrhea virus 1; assay: Antiviral activity against bovine viral diarrhoea virus type-1 NADL in MDBK cells assessed as inhibition of virus-induced cytopathic effect; assay type: functional, organism-based; settings: Bovine viral diarrhea virus isolates and strains
How it was run: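 MDBK cells seeded at 1 × 10^4 per well in MEM-FBS, 24 h at 37 °C, 5% CO2; medium replaced with serial compound dilutions (DMSO stocks 1 mg/mL), then BVDV inoculum giving >80% CPE by 3 days at 37 °C. Uninfected and virus-only controls on each plate. Read-out is MTS/PMS in MEM-DHS, absorbance 490 nm. EC50 = 50% protection against CPE, logarithmic interpolation from dose-response curves.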

[2] = Selectivity index, ratio of CC50 for MDBK cells to EC50 for bovine viral diarrhoea virus type-1 NADL; assay type: toxicity, cell-based; settings: cattle, read-out: Ratio CC50/EC50
How it was run: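 Ratio of CC50 to EC50. CC50 comes from a 3-day MTS/PMS proliferation assay on MDBK cells. EC50 comes from protection of MDBK cells against NADL-strain cytopathic effect after 3 days, read by MTS/PMS at 490 nm. Both values were derived by logarithmic interpolation from dose-response curves.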

[3] = Cytotoxicity against MDBK cells after 3 days by MTS/PMS assay; assay type: cell-based, Bos taurus; settings: cattle
How it was run: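 MDBK cells seeded at 1 × 10^4 per well in MEM-FBS; serial compound dilutions added 24 h later (DMSO stocks 1 mg/mL). Cells proliferated 3 days at 37 °C. MTS/PMS was then added for 3 h at 37 °C and absorbance read at 490 nm. Viability is the percentage of untreated-cell absorbance. CC50 = 50% inhibition of proliferation, logarithmic interpolation from dose-response curves.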

Poliovirus 1 = assay: Antiviral activity against poliovirus type-1 Sabin; assay type: functional, organism-based; settings: Enterovirus C
[4] = tested on: Human immunodeficiency virus 1; assay: Antiviral activity against HIV1; assay type: functional, organism-based
[5] = tested on: Vesicular stomatitis virus; assay: Antiviral activity against Vesicular stomatitis virus type-1 Indiana; assay type: functional, organism-based
Human alphaherpesvirus 1 = assay: Antiviral activity against HSV1 F; assay type: functional, organism-based; settings: Human alphaherpesvirus 1, F

Row | Structure (SMILES) | EC50 [1] [µM] | selectivity ratio [2] | CC50 at 72 h [3] [µM] | EC50 (Poliovirus 1) [µM] | EC50 [4] [µM] | EC50 [5] [µM] | EC50 (Human alphaherpesvirus 1) [µM]
1 | NC(=S)N/N=C1\CCc2ccccc21 | 18.1 | 8.6 | 156 | – | – | – | –
2 | Cc1cccc2c1CC/C2=N\NC(N)=S | 8.13 | 20.3 | 165 | – | – | – | –
3 | Cc1ccc2c(c1)CC/C2=N\NC(N)=S | 6.48 | 20.1 | 130 | – | – | – | –
4 | NC(=S)N/N=C1\CCc2cc(Cl)ccc21 | 8.8 | > 3.07 | > 27 | – | – | – | –
5 | COc1ccc2c(c1)CC/C2=N\NC(N)=S | 18.8 | 7.93 | 149 | – | – | – | –
6 | Cc1cc2c(c(C)c1Cl)CC/C2=N\NC(N)=S | > 11.1 | < 6.53 | 72.5 | – | – | – | –
7 | Cc1cc2c(c(C)c1Cl)/C(=N/NC(N)=S)CC2 | 7.4 | 10.9 | 80.7 | – | – | – | –
8 | COc1cccc2c1CC/C2=N\NC(N)=S | 242 | 3.39 | 822 | – | – | – | –
9 | COc1ccc2c(c1)/C(=N/NC(N)=S)CC2 | 26 | 4.09 | 106 | – | – | – | –
10 | COc1ccc2c(c1OC)CC/C2=N\NC(N)=S | 11.5 | 12.2 | 141 | – | – | – | –
11 | NC(=S)N/N=C1\CCc2cc(Br)ccc21 | 1.81 | > 8.29 | > 15 | – | – | – | –
12 | Cc1cc(C)c2c(c1)CC/C2=N\NC(N)=S | – | – | 51.7 | – | – | – | –
13 | Cc1cc(C)c2c(c1Br)CC/C2=N\NC(N)=S | 8.94 | 15.5 | 139 | – | – | – | –
14 | COc1cc2c(cc1OC)/C(=N/NC(N)=S)CC2 | 1.75 | 80.3 | 140 | 64 | > 38 | > 75.5 | > 64
15 | NC(=O)c1ncn([C@@H]2O[C@H](CO)[C@@H](O)[C@H]2O)n1 [RIBAVIRIN] | 4.62 | – | 54 | – | – | – | –

Source: ChEMBL document CHEMBL1140965, “New 1-indanone thiosemicarbazone derivatives active against BVDV” (Eur J Med Chem, 2008)
